Measured values taken from ChEMBL document CHEMBL3272253, “Relationship of molecular structure to in vivo scintigraphic distribution patterns of carbon-11 labeled compounds. 3. (11C)Hydantoins” (J Med Chem, 1976).

Experiments:
Conditions in all cases: in vivo; call rule not given here
[1] = Drug level in iv dosed dog kidney by gamma-scintillation counting analysis; assay type: ADME, organism-based, Canis lupus familiaris
In short: (§1)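 Carbon-11-labeled hydantoin, 1–59 mCi of final product, dissolved in 1–1.5% aqueous NaOH and given iv to dogs. Distribution imaged serially for up to 2 hr or more with a scintillation camera fitted with a pinhole collimator (1-cm hyperbolic aperture), with whole-body scintiphotos at about 5 and 30 min. Readout is qualitative to semiquantitative; no coincidence imaging.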

[2] = Drug level in iv dosed dog lung by gamma-scintillation counting analysis; assay type: ADME, organism-based, Canis lupus familiaris; in short: as §1
Liver [3] = experiment: Drug level in iv dosed dog liver by gamma-scintillation counting analysis; assay type: ADME, organism-based, Canis lupus familiaris; in short: as §1
Canis familiaris [4] = experiment: Drug level in iv dosed dog by gamma-scintillation counting analysis; assay type: ADME, organism-based, Canis lupus familiaris; in short: as §1
[5] = Drug excretion in iv dosed dog urine by gamma-scintillation counting analysis; assay type: ADME, organism-based, Canis lupus familiaris; in short: as §1
[6] = Drug excretion in iv dosed dog bile after 5 to 30 mins by gamma-scintillation counting analysis; assay type: ADME, organism-based, Canis lupus familiaris; in short: as §1
Brain [7] = experiment: Drug level in iv dosed dog brain after 5 to 30 mins by gamma-scintillation counting analysis; assay type: ADME, organism-based, Canis lupus familiaris; in short: as §1
[8] = Drug level in iv dosed dog vein by gamma-scintillation counting analysis; assay type: ADME, organism-based, Canis lupus familiaris; in short: as §1
[9] = Drug level in iv dosed dog stomach after 40 mins by gamma-scintillation counting analysis; assay type: ADME, organism-based, Canis lupus familiaris
In short: (§2)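 Dogs received the 11C-labeled hydantoin iv in 1–1.5% aqueous NaOH. Organs and tissues were taken at necropsy 40 min after dosing and placed at fixed geometrical positions in front of a thallium-activated NaI scintillation detector. Detected scintillation events gave quantitative estimates of tissue activity.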

[10] = Drug level in iv dosed dog blood after 40 mins by gamma-scintillation counting analysis; assay type: ADME, organism-based, Canis lupus familiaris; in short: as §2
[11] = Drug level in iv dosed dog omentum after 40 mins by gamma-scintillation counting analysis; assay type: ADME, organism-based, Canis lupus familiaris; in short: as §2
[12] = Drug level in iv dosed dog kidney after 40 mins by gamma-scintillation counting analysis; assay type: ADME, organism-based, Canis lupus familiaris; in short: as §2
Brain [13] = experiment: Drug level in iv dosed dog brain by gamma-scintillation counting analysis; assay type: ADME, organism-based, Canis lupus familiaris; in short: as §1
[14] = Drug level in iv dosed dog skeletal muscle after 40 mins by gamma-scintillation counting analysis; assay type: ADME, organism-based, Canis lupus familiaris, Muscle tissue; in short: as §2
[15] = Drug level in iv dosed dog lung after 40 mins by gamma-scintillation counting analysis; assay type: ADME, organism-based, Canis lupus familiaris; in short: as §2
Brain [16] = experiment: Drug level in iv dosed dog brain after 40 mins by gamma-scintillation counting analysis; assay type: ADME, organism-based, Canis lupus familiaris; in short: as §2
[17] = Drug excretion in iv dosed dog bile by gamma-scintillation counting analysis; assay type: ADME, organism-based, Canis lupus familiaris; in short: as §1
Liver [18] = experiment: Drug level in iv dosed dog liver after 40 mins by gamma-scintillation counting analysis; assay type: ADME, organism-based, Canis lupus familiaris; in short: as §2
[19] = Drug level in iv dosed dog cerebrospinal fluid after 40 mins by gamma-scintillation counting analysis; assay type: ADME, organism-based, Canis lupus familiaris; in short: as §2
[20] = Drug level in iv dosed dog pancreas after 40 mins by gamma-scintillation counting analysis; assay type: ADME, organism-based, Canis lupus familiaris; in short: as §2
[21] = Drug level in iv dosed dog mesenteric fat after 40 mins by gamma-scintillation counting analysis; assay type: ADME, organism-based, Canis lupus familiaris; in short: as §2
[22] = Drug level in iv dosed dog heart after 40 mins by gamma-scintillation counting analysis; assay type: ADME, organism-based, Canis lupus familiaris; in short: as §2
Canis familiaris [23] = experiment: Drug level in iv dosed dog after 5 to 30 mins by gamma-scintillation counting analysis; assay type: ADME, organism-based, Canis lupus familiaris; in short: as §1
Nucleic Acid [24] = experiment: Ratio of drug level in iv dosed dog mesenteric fat to temporal muscle after 80 mins by gamma-scintillation counting analysis; assay type: ADME, organism-based, Canis lupus familiaris
In short: (§3)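 Dogs were dosed iv with 11C-labeled hydantoin. Tissues and fluids were collected at necropsy 73 or 80 min post-dose and counted at fixed geometry in front of a thallium-activated NaI scintillation detector. Values are cpm/g of tissue divided by cpm/g of temporal muscle.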

Nucleic Acid [25] = experiment: Ratio of drug level in iv dosed dog washed heart to temporal muscle after 80 mins by gamma-scintillation counting analysis; assay type: ADME, organism-based, Canis lupus familiaris
In short: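 Dogs received the [11C]-labeled hydantoin intravenously. At necropsy 80 min post-injection, the heart was washed and collected with temporal muscle. Each sample was placed at a fixed position before a thallium-activated NaI scintillation detector. The ratio is cpm/g tissue over cpm/g temporal muscle.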

Nucleic Acid [26] = experiment: Ratio of drug level in iv dosed dog liver to temporal muscle after 80 mins by gamma-scintillation counting analysis; assay type: ADME, organism-based, Canis lupus familiaris; in short: as §3
[27] = Drug excretion in iv dosed dog urine after 1 hr by gamma-scintillation counting analysis; assay type: ADME, organism-based, Canis lupus familiaris
Nucleic Acid [28] = experiment: Ratio of drug level in iv dosed dog bile to temporal muscle after 80 mins by gamma-scintillation counting analysis; assay type: ADME, organism-based, Canis lupus familiaris; in short: as §3
Nucleic Acid [29] = experiment: Ratio of drug level in iv dosed dog kidney to temporal muscle after 80 mins by gamma-scintillation counting analysis; assay type: ADME, organism-based, Canis lupus familiaris; in short: as §3
Nucleic Acid [30] = experiment: Ratio of drug level in iv dosed dog brain to temporal muscle after 80 mins by gamma-scintillation counting analysis; assay type: ADME, organism-based, Canis lupus familiaris; in short: as §3
Nucleic Acid [31] = experiment: Ratio of drug level in iv dosed dog blood to temporal muscle after 80 mins by gamma-scintillation counting analysis; assay type: ADME, organism-based, Canis lupus familiaris; in short: as §3
Nucleic Acid [32] = experiment: Ratio of drug level in iv dosed dog stomach to temporal muscle after 80 mins by gamma-scintillation counting analysis; assay type: ADME, organism-based, Canis lupus familiaris; in short: as §3
Nucleic Acid [33] = experiment: Ratio of drug level in iv dosed dog spleen to temporal muscle after 80 mins by gamma-scintillation counting analysis; assay type: ADME, organism-based, Canis lupus familiaris; in short: as §3
Nucleic Acid [34] = experiment: Ratio of drug level in iv dosed dog pancreas to temporal muscle after 80 mins by gamma-scintillation counting analysis; assay type: ADME, organism-based, Canis lupus familiaris; in short: as §3
Nucleic Acid [35] = experiment: Ratio of drug level in iv dosed dog lung to temporal muscle after 80 mins by gamma-scintillation counting analysis; assay type: ADME, organism-based, Canis lupus familiaris; in short: as §3

Compound	Drug uptake [1]	Drug uptake [2]	Drug uptake (Liver [3])	Drug uptake (Canis familiaris [4])	Drug excretion [5]	Drug excretion [6]	Drug uptake (Brain [7])	Drug uptake (Brain [13])	Drug excretion [17]	further results
CCCC1(CCC)NC(=O)N[11C]1=O	Active	Active	Active	Active	metabolite_detected	metabolite_notdetected	Not Active	–	–	–
CC(C)CC1(CC(C)C)NC(=O)N[11C]1=O	Active	Active	Active	Active	metabolite_detected	metabolite_notdetected	Not Active	–	–	–
CC1(CCC(=O)O)NC(=O)N[11C]1=O (stereo unspecified)	Active	Active	Active	Active	metabolite_detected	metabolite_notdetected	Not Active	–	–	Drug uptake [8]: Active
O=C1N[11C](=O)C(c2ccccc2)(c2ccccc2)N1	Active	–	–	–	metabolite_detected	–	–	Active	metabolite_detected	Drug uptake [9]: Active; Drug uptake [10]: Active; Drug uptake [11]: Active; Drug uptake [12]: Active; Drug uptake [14]: Active; Drug uptake [15]: Active; Drug uptake (Brain [16]): Active; Drug uptake (Liver [18]): Active; Drug uptake [19]: Active; Drug uptake [20]: Active; Drug uptake [21]: Active; Drug uptake [22]: Active
O=C1N[11C](=O)C(c2ccc(Cl)cc2)(c2ccc(Cl)cc2)N1	Active	–	–	–	metabolite_detected	–	–	Active	metabolite_detected	–
O=C1N[11C](=O)C(c2ccccc2)N1c1ccccc1 (stereo unspecified)	Active	–	–	–	metabolite_detected	–	–	Active	metabolite_detected	–
O=C1NC(c2ccccc2)[11C](=O)N1 (stereo unspecified)	–	–	–	–	–	–	–	–	–	Drug uptake (Canis familiaris [23]): Active; Ratio (Nucleic Acid [24]): 0.25; Ratio (Nucleic Acid [25]): 0.71; Ratio (Nucleic Acid [26]): 2.25; Drug excretion [27]: metabolite_detected; Ratio (Nucleic Acid [28]): 0.83; Ratio (Nucleic Acid [29]): 1.91; Ratio (Nucleic Acid [30]): 0.73; Ratio (Nucleic Acid [31]): 0.93; Ratio (Nucleic Acid [32]): 0.76; Ratio (Nucleic Acid [33]): 0.81; Ratio (Nucleic Acid [34]): 0.63; Ratio (Nucleic Acid [35]): 1.05

The next lines start with results.

Drug uptake [1]	Drug uptake [2]	Drug uptake (Liver [3])	Drug uptake (Canis familiaris [4])	Drug excretion [5]	Drug excretion [6]	Drug uptake (Brain [7])	Drug uptake (Brain [13])	Drug excretion [17]	Compound	further results
Active	Active	Active	Active	metabolite_detected	–	–	–	–	CSCCC1NC(=O)N[11C]1=O (stereo unspecified)	–
Active	Active	Active	Active	metabolite_detected	metabolite_notdetected	Not Active	–	–	CCC1(CC)NC(=O)N[11C]1=O	–
